SIRT5 inh – SIRT5 desuccinylase inhibitors, primary screen, biochemical, fluorescence imaging, single point, set 5 | inhibition, % at 15 µM | actives 1.1% (n = 330,000) | AID 652115, 2013 | NAD-dependent protein deacylase sirtuin-5, mitochondrial (Homo sapiens), Q9NXA8 | Purified SirT5, succinyl-peptide AMC, trypsin-coupled fluorescence; in the data active = inhibition above about 15%
PGC1a acetyl inh – inhibitors of PGC1a acetylation signal, primary screen, cell-based, U2OS, AlphaScreen, inhibitor mode; AlphaScreen anti-acetyl-lysine; with virally co-expressed GCN5 acetyltransferase; inhibition, % at 15.6 µM; actives 0.17% (n = 350,000);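 active = every replicate shows inhibition of at least 40%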;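 note: 0% = neutral control wells and 100% = positive control wells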
FGF22 binding – binders of human FGF22 protein, primary screen, FGF22 synaptogenesis inhibitor project, biophysical, thermal shift, single point. Fibroblast growth factor 22 (Homo sapiens), Q9HCT0. activity (Tm shift, normalised), % at 9.99 µM. recombinant FGF22 thermal shift, SYPRO orange fluorescence; percent of sucrose octasulfate shift, DMSO zero. AID 651658, 2012. actives 1.5% (n = 340,000);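 active = mean Tm shift, scaled 0 neutral to 100 positive control, at about 1.3% or above, every replicate too, limit read from the data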
Target sequence (Q9HCT0 whole entry, looked up): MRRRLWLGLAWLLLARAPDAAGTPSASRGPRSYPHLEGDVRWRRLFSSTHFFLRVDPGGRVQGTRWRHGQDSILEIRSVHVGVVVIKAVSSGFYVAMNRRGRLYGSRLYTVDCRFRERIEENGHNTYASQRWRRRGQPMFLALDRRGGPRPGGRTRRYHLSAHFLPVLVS
ERAP1 inh – human ERAP1 aminopeptidase inhibitors, primary screen, biochemical, single point, plate reader; AID 652197, 2013; inhibition, % at 10.7 µM; Endoplasmic reticulum aminopeptidase 1 (Homo sapiens), Q9NZ08; actives 0.15% (n = 340,000); recombinant ERAP1, Leu-AMC fluorescence, 60 min;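 active = mean replicate inhibition of at least 30%, or all replicates individually reaching that 30% level; inactive = mean below 30% and not every replicate reaching it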;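 note: 0% = neutral control wells and 100% = L-leucinethiol positive control wells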
FN deposition inh – inhibitors of fibronectin matrix deposition, primary screen, AH1F cells, Alexa488-fibronectin fluorescence, plate reader. inhibition, % at 12.6 µM. actives 0.086% (n = 350,000). AH1F fibroblasts, overnight;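 active = mean inhibition across replicates of 30% or more, regardless of how many single replicates reach that level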;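 note: positive control wells lacked labelled fibronectin entirely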
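Test system: AH1F fibroblast monolayer depositing Alexa488-labelled fibronectin into matrix. Input: 10000 cells per well. Technique: fluorescence, ex 485 nm, em 525 nm. Buffer or medium: DMEM plus 2% serum, read in PBS. Timing: 1 h cell adhesion before compound, then overnight fibronectin incubation. Compound: single dose, pinned. Read-out basis: inhibition from reduced deposited-fibronectin fluorescence.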
Numbers without * were called inactive; / = no result given. This is a sample that favours compounds with a hit; in the whole collection about 2.2% have one here.

SMILES	SIRT5 inh	PGC1a acetyl inh	FGF22 binding	ERAP1 inh	FN deposition inh
COc1cccc(S(=O)(=O)N(C)C[C@@H]2Oc3cc(C4=CCCCC4)ccc3S(=O)(=O)N([C@@H](C)CO)C[C@H]2C)c1	22.2*	-3.9	-0.1	1.1	/
COCCCC1CCN(C(=O)C2CCC(=O)N(CCCc3ccccc3)C2)CC1 (stereo not given)	/	-0.5	43.0*	-0.2	6.4
COc1ccc(N2C(=O)C3CC(C)=C(C)CC3C2=O)c(OC)c1 (stereo not given)	/	2.4	/	/	-7.6
CCCc1cn(CC[C@H]2CC[C@H](NC(=O)C3CCC3)[C@H](CO)O2)nn1	7.4	6.5	-0.1	-2.6	/
O=c1c2ccccc2nc2c3ccccc3c(NCc3ccccn3)nn12	111.6*	/	0.0	-1.2	16.9
O=C(NNC(=O)c1ccc2ccccc2c1)c1cccc(F)c1	/	-7.9	0.8	1.2	-9.8
Nc1ccc(C(=O)NN2C(=O)[C@H](Cl)C2c2ccc(Cl)cc2)cc1 (stereo not given in full)	-4.0	/	1.6*	-0.8	-13.6
C[C@H]1CN([C@@H](C)CO)C(=O)c2cc(NS(=O)(=O)c3cccs3)ccc2O[C@@H]1CN(C)Cc1ccc(C(F)(F)F)cc1	7.7	-6.9	0.0	-0.6	/
CCCCCCc1c(O)nc(SCCN2CCOCC2)[nH]c1=O	-0.1	5.3	44.2*	4.7	-12.2
COc1cc(COCC(O)CN2CCc3ccccc3C2)cc(OC)c1OC (stereo not given)	-4.8	/	43.7*	-5.5	1.8
C/C=C/c1ccc2c(c1)O[C@H](CN(C)C(=O)CC)[C@@H](C)CN([C@H](C)CO)S2(=O)=O	6.2	5.5	0.1	-1.5	/
CCCN1CCC(NC(=O)Nc2ccc(Br)cc2)CC1	-5.6	7.4	0.0	-0.7	1.6
COc1cccc(NC(=O)c2ccccc2)c1	32.3*	/	-0.5	-0.4	-4.5
CNS(=O)(=O)c1ccc2nc(NC(=O)/C=C/c3ccco3)sc2c1	-1.6	/	43.2*	5.0	1.9
Cc1noc(C)c1NC(=O)Nc1cccc2c1O[C@H](CN(C)S(=O)(=O)c1ccc(F)cc1)[C@@H](C)CN([C@@H](C)CO)C2=O	7.3	-0.5	0.9	-0.6	/
COc1ccc([C@H]2CC(=O)C[C@@H](CCn3cc(-c4cccnc4)nn3)O2)cc1	33.3*	/	0.1	/	-2.1
Cc1ccc(C(=O)Nc2cccc(C(F)(F)F)c2)cc1NC(=O)c1cnnc2ccccc12	-4.5	8.3	0.3	-0.8	13.7
O=C(C[C@H]1C[C@H](C(=O)N2CCCCC2)[C@@]2(CCc3ccccc3)c3[nH]c4ccc(Cl)cc4c3CCN2C1=O)NCc1cccc(C(F)(F)F)c1	/	1.2	33.9*	/	-4.3
O=C(CN1C(=O)NC2(CCCC2)C1=O)N1CCN(c2ccccc2O)CC1	17.8*	/	-1.0	-1.1	0.6
C/C=C/c1ccc2c(c1)O[C@@H](CN(C)C(=O)NC1CCCCC1)[C@@H](C)CN([C@@H](C)CO)S2(=O)=O	2.2	-10.1	0.0	0.1	-8.4
CN1[C@@H]2CN(S(C)(=O)=O)C[C@H]1C2c1ccc(-c2ccc(F)cc2)cc1 (stereo not given in full)	/	/	/	/	-7.6
Cc1noc(C)c1S(=O)(=O)Nc1ccc2c(c1)C(=O)N([C@@H](C)CO)C[C@H](C)[C@H](CN(C)S(=O)(=O)c1cccs1)O2	-3.3	11.4	-0.1	-1.2	/
CCCCCCCCCCCCCCCC[N+](C)(C)CC	7.3	-0.3	-1.5	77.5*	16.4
Cn1c(C(=O)N2CCOCC2)cc2c(=O)n3ccccc3nc21	-51.4	/	0.0	57.5*	-3.4
Cc1nnc(SCC(=O)c2cc(C)n(C3CC3)c2C)s1	/	2.2	/	/	/
Cc1noc(C)c1NC(=O)Nc1ccc2c(c1)C(=O)N([C@@H](C)CO)C[C@H](C)[C@@H](CN(C)C(=O)Nc1cccc3ccccc13)O2	-0.8	1.5	0.1	-1.7	1.5
Cc1cn(-c2ccccc2)c(C)c1/C=N\Nc1nc(N2CCOCC2)nc(N2CCOCC2)n1	8.8	-1.5	43.1*	-1.8	-3.1

Screening data (PubChem)
